Results taken from ChEMBL document CHEMBL1153319, “Dancing of the second aromatic residue around the 6,8-diazabicyclo[3.2.2]nonane framework: influence on sigma receptor affinity and cytotoxicity” (J Med Chem, 2009).

Columns and labels:
[1] = molecular target: Sigma non-opioid intracellular receptor 1 (Homo sapiens, UniProt Q99720); assay: Binding affinity to sigma 1 receptor
Outline: (§1)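 Guinea pig brain homogenate (about 75 µg protein) incubated with test compound, 2 nM [3H]-(+)-pentazocine (Kd 2.9 nM) in 50 mM Tris pH 7.4, 180 min at 37 °C. Nonspecific binding with 10 µM unlabeled (+)-pentazocine. Rapid filtration, water washes, solid scintillator counting. Ki by Cheng–Prusoff from six-concentration competition curves, triplicates, mean ± SEM of three experiments; single-point lines give inhibition at 1 µM.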

[2] = molecular target: Sigma non-opioid intracellular receptor 1 (Cavia porcellus, UniProt Q60492); assay: Displacement of [3H](+)-pentazocine from sigma 1 receptor in guinea pig brain membrane by scintillation analysis; assay type: cell membranes
Sigma non-opioid intracellular receptor 1 (Cavia porcellus, UniProt Q60492), sequence (Q60492 whole entry): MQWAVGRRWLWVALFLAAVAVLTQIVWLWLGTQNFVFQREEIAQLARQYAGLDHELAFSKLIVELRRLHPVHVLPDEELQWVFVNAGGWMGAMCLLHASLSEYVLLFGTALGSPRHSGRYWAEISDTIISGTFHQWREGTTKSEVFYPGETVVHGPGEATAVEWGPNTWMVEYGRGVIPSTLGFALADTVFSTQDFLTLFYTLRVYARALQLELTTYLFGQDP

[3] = Displacement of [3H]1,3-ditolylguanine from sigma 2 receptor in rat liver membrane by solid scintillation analysis; assay type: cell membranes
[4] = Selectivity for sigma 2 receptor in rat liver membrane over sigma 1 receptor in guinea pig brain membrane; assay type: cell membranes
5637 = assay: Cytotoxicity against human 5637 cells after 96 hrs by crystal violet staining; assay type: functional, cell-based; conditions: Homo sapiens, 5637, 96 h
Outline: (§2)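 Human tumour lines from DSMZ given a 20 µM primary screen for 96 h at 37 °C. Those cutting growth >50% versus untreated controls were then tested at 5 serial dilutions (DMSO stocks) for 96 h. Remaining cell density read by crystal violet staining. IC50 from least-squares dose-response fit using concentrations giving T/C 10–90%.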

RT-4 = assay: Cytotoxicity against human RT4 cells after 96 hrs by crystal violet staining; assay type: functional, cell-based; conditions: RT-4, 96 h; outline: as §2
A-427 = assay: Cytotoxicity against human A427 cells after 96 hrs by crystal violet staining; assay type: functional, cell-based; conditions: A-427, 96 h; outline: as §2
[5] = Cytotoxicity against human LCLC-103H cells after 96 hrs by crystal violet staining; assay type: functional, cell-based; outline: as §2
DAN-G = assay: Cytotoxicity against human DAN-G cells after 96 hrs by crystal violet staining; assay type: functional, cell-based; outline: as §2
MCF7 = assay: Cytotoxicity against human MCF7 cells after 96 hrs by crystal violet staining; assay type: functional, cell-based; conditions: MCF7, 96 h; outline: as §2
[6] = Selectivity ratio of IC50 for sigma 2 receptor in rat liver membrane to IC50 for sigma 1 receptor in guinea pig brain membrane; assay type: cell membranes
[7] = molecular target: Sigma non-opioid intracellular receptor 1 (Cavia porcellus) (UniProt Q60492); assay: Displacement of [3H](+)-pentazocine from sigma 1 receptor in guinea pig brain membrane at 1 uM by scintillation analysis; assay type: cell membranes; outline: as §1
Sigma non-opioid intracellular receptor 1 (Cavia porcellus), sequence (Q60492 whole entry): as above

Rattus norvegicus = species on record: Rattus norvegicus; assay: Displacement of [3H]1,3-ditolylguanine from sigma 2 receptor in rat liver membrane by solid scintillation analysis at 1 uM; assay type: cell membranes

Sigma non-opioid intracellular receptor 1 (Homo sapiens, UniProt Q99720), sequence (Q99720 whole entry): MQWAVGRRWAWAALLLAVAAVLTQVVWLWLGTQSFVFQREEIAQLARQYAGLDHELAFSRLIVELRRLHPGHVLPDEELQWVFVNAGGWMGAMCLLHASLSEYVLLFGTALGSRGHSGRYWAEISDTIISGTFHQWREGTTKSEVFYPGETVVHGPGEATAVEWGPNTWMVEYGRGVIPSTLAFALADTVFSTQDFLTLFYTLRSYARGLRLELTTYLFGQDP

| Structure (SMILES) | Ki [1] [µM] | Ki [2] [µM] | Ki [3] [µM] | fold change (FC) [4] | Ratio IC50 [6] | Activity [7] [%] | Activity (Rattus norvegicus) [%] | IC50 5637 [µM] | IC50 (RT-4) [µM] | IC50 (A-427) [µM] | IC50 [5] [µM] | IC50 (DAN-G) [µM] | IC50 (MCF7) [µM] |
| --- | --- | --- | --- | --- | --- | --- | --- | --- | --- | --- | --- | --- | --- |
| C=CCN1C[C@@H]2[C@H](Oc3ccccc3)CC[C@H]1CN2Cc1ccc(OC)cc1OC |  | 4.05 | 0.469 | 5 |  |  |  | 11.7 | 15.3 | 7.09 | > 20 | 12.5 | 9.11 |
| COc1ccc(CN2CCN(Cc3ccccc3)[C@@H](CO)C2)cc1 | 0.012 |  |  |  |  |  |  |  |  |  |  |  |  |
| C=CCN1C[C@@H]2[C@H](OCc3ccccc3)CC[C@H]1CN2Cc1ccc(OC)cc1OC |  |  | 0.4 | 5 |  | 20 |  | 4.73 | 8.57 | 3.55 | 11.1 | 4.58 | 5.81 |
| CCCN1CC2C(=O)C[C@@H](c3ccccc3)C1CN2Cc1ccc(OC)cc1 (stereo partly drawn) |  |  |  |  |  | 40 | 11 | > 20 | > 20 | > 20 | > 20 | > 20 | > 20 |
| COc1ccc(CN2C[C@@H]3[C@H](c4ccccc4)CC(=O)[C@H]2CN3Cc2ccccc2)cc1 |  |  |  |  |  | 17 | 0 | 18.3 | 20.5 | 10.3 | > 20 | 16.1 | 19.4 |

Further lines, with some results ahead:

| Ki [1] [µM] | Ki [2] [µM] | Ki [3] [µM] | fold change (FC) [4] | Ratio IC50 [6] | Activity [7] [%] | Activity (Rattus norvegicus) [%] | Structure (SMILES) | IC50 5637 [µM] | IC50 (RT-4) [µM] | IC50 (A-427) [µM] | IC50 [5] [µM] | IC50 (DAN-G) [µM] | IC50 (MCF7) [µM] |
| --- | --- | --- | --- | --- | --- | --- | --- | --- | --- | --- | --- | --- | --- |
| 1.6 |  |  |  |  |  |  | C=CCN1CC2C(=O)CCC1CN2Cc1ccc(OC)cc1 (stereo not drawn) |  |  |  |  |  |  |
|  | 0.091 | 6.46 |  | 70 |  |  | C=CCN1C[C@H]2[C@H](OCc3ccccc3)CC[C@@H]1CN2Cc1ccc(OC)cc1 | 11.2 | 14.3 | 4.61 | 19.9 | 12.7 | 9.13 |
| 0.053 |  |  |  |  |  |  | COc1ccc(CN2CC3CCC(=O)C2CN3Cc2ccccc2)cc1 (stereo not drawn) |  |  |  |  |  |  |
|  | 0.104 | 0.566 |  | 5 |  |  | C=CCN1C[C@H]2/C(=C\c3ccccc3)CC[C@@H]1CN2Cc1ccc(OC)cc1 | 10.9 | 14.1 | 3.93 | 17.8 | 9.82 | 7.25 |
|  |  |  |  |  | 37 | 44 | C=CCN1C[C@H]2c3[nH]c4ccc(OC)cc4c3C[C@@H]1CN2Cc1ccc(OC)cc1 | 16.1 | > 20 | 15.4 | > 20 | > 20 | > 20 |
|  | 2.12 | 0.479 | 5 |  |  |  | C=CCN1C[C@@H]2[C@H](Oc3ccccc3)CC[C@H]1CN2Cc1ccc(OC)cc1 | 14 | 19.1 | 5.95 | > 20 | 15.8 | 12.7 |
| 2.24 |  |  |  |  |  |  | C=CCN1CC2[C@@H](O)CCC1CN2Cc1ccc(OC)cc1 (stereo partly drawn) |  |  |  |  |  |  |
